Data set [1] concerns LLC-PK1. Description: Growth inhibition of pig LLC-PK1 cells expressing MDR1 by Alamar Blue assay. The format is functional. Conditions: Sus scrofa. In outline: (§1)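 Porcine epithelial L-MDR1 (P-gp expressing) cells and their non-expressing parent line were exposed to compound for 72 h. Viability was read with AlamarBlue dye and GI50 derived. P-gp expression was verified by Western blot with β-actin as loading control. The resistance ratio compares GI50 in MDR1 versus parent cells.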
In general terms: The colour change of resazurin is a common sign of viable cells or microbes.

The target in data set [2] is Tubulin (Homo sapiens) (UniProt P68371+Q9H4B7+P0DPH7+P68366+Q13509+Q71U36+P04350+Q3ZCM7+P07437+P68363+Q9BQE3+Q6PEY2+Q13885+Q9BVA1+Q9BUF5). The following applies: 5 uM.
A short description of data set [3]: Growth inhibition of pig LLC-PK1 cells by Alamar Blue assay. The format is cell-based, Sus scrofa. In outline: (§2)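 Cell viability was read with AlamarBlue dye in 96-well format and GI50 values derived, to assess P-gp effects. Cells were P-gp-expressing NCI/ADR-Res ovarian cancer cells and L-MDR1 porcine epithelial cells, each with its non-expressing parent line. P-gp expression was confirmed by Western blot with β-actin as loading control. Resistance is the GI50 in the P-gp line over the GI50 in the parent line.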

The test system of data set [4] is PC-3. Kind of data set: Growth inhibition of human PC3 cells after 72 hrs by Alamar Blue assay. The format is functional. The following applies: PC-3, 72 h. Summed up: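 PC3 prostate cancer cells and docetaxel-resistant PC3-DR cells were exposed to drug for 72 hours in 96-well format. Viability was read with AlamarBlue dye and GI50 derived. Resistance is the GI50 in PC3-DR over the GI50 in parental PC3.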

In data set [5] the test system is OVCAR-8. Description: Resistance factor, ratio of GI50 for P-gp expressing NCI-ADR-RES cells to GI50 for human OVCAR8 cells. The format is functional. Summed up:
as §2

Data set [6] is described as follows: Growth inhibition of human OVCAR8 cells by Alamar Blue assay. The format is functional. The following applies: OVCAR-8. Summed up:
as §2

The subject of data set [7] is LLC-PK1. Description: Resistance factor, ratio of GI50 for pig LLC-PK1 cells expressing MDR1 to GI50 for pig LLC-PK1 cells. The arrangement: species or system Sus scrofa. Summed up: as §1
The subject of data set [8] is PC-3. Description: Induction of beta tubulin de-stabilization in human PC3 cells at 10 nM after 24 hrs by DAPI-staining based immunofluorescence assay. The format is cell-based. In outline: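 PC3 cells were treated for 24 hours with the test agent at 1, 10 or 100 nM, or with 10 nM docetaxel or vinblastine as stabilizing and destabilizing references. Cells were immunostained for beta-tubulin (green) with DAPI nuclear counterstain (blue) and the microtubule staining pattern imaged.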

The nature of data set [9]: Growth inhibition of P-gp expressing human NCI-ADR-RES cells by Alamar Blue assay. The format is functional. Summed up:
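72-h cytotoxicity in 96-well plates with AlamarBlue viability dye, giving GI50. Line 1 uses docetaxel-resistant PC3 prostate cells (PC3-DR), and line 2 uses NCI/ADR-Res ovarian cells. P-gp expression in both was confirmed by Western blot, with β-actin as the loading control.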

Active and inactive are the calls of the source. No cut-off for these calls is given here.

Broadly, the GI50 is the concentration at which growth is held to half of that of the control. A high value points to lower sensitivity of the cells. As to `CC[C@]1(O)C[C@@H]2CN(CCc3c([nH]c4ccccc34)[C@@](C(=O)OC)(c3cc4c(cc3OC)N(C)[C@H]3[C@@](O)(C(=O)OC)[C@H](OC(C)=O)[C@]5(CC)C=CCN6CC[C@]43[C@@H]65)C2)C1` [VINBLASTINE], the 50% growth inhibitory concentration (GI50) was determined as 86.8 nM in data set [1]; 1.5 nM in [3]; 5.2 nM in [4]; 2.8 nM in data set [6]; 1400 nM in [9]. Besides, the inhibition result in data set [2] was “Active”. Besides, the RatioGI50 in data set [5] is recorded as 500; in [7], 58. Further, the result in data set [8] was Active.
